In brackets after ≈: the same amount, converted by molar mass. Activity calls are given as the source filed them. No cut-off for these calls is given here.
How the values were obtained:
Plasmodium falciparum [1] = experiment: Antiplasmodial activity against drug resistant Plasmodium falciparum Dd2 infected in human RBC assessed as parasite growth inhibition incubated for 72 hrs by SYBR Green dye based fluorescence assay; assay type: functional, organism-based
In short: (§1)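 Blood-stage cultures at 2% hematocrit, human O+ RBCs, RPMI 1640 + 25 mM HEPES, 0.5% Albumax-I, 23 mM bicarbonate, 92 μM hypoxanthine. Start at 0.5% parasitemia; 72 h at 37°C, 5% CO₂; freeze-thaw, then SYBR Green in saponin/Triton lysis buffer, 4 h RT dark; fluorescence ex 485/em 535 nm. 10-point curves, technical duplicates or triplicates, final 0.5% DMSO; four-parameter fit gives EC₅₀; mean ± std dev of biological replicates.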

Plasmodium falciparum [2] = experiment: Antiplasmodial activity against asexual blood stage Plasmodium falciparum 3D7 infected in human RBC assessed as parasite growth inhibition incubated for 72 hrs by SYBR Green dye based fluorescence assay; assay type: functional, organism-based; in short: as §1
HepG2 = experiment: (§2) Cytotoxicity against human HepG2 cells assessed as reduction in cell viability incubated for 72 hrs by CellTiter-Glo assay; assay type: toxicity, cell-based; details: hepg2, 72 h
Plasmodium falciparum [3] = experiment: Antiplasmodial activity against Plasmodium falciparum NF54 expressing transgenic luciferase assessed as parasite kill rate at trophozoite stage incubated for 72 hrs by bioluminescence relative rate of kill (BRRoK) assay; assay type: functional, organism-based; details: RBC
Plasmodium falciparum [4] = experiment: Antiplasmodial activity against Plasmodium falciparum NF54 expressing transgenic luciferase assessed as parasite kill rate at trophozoite stage incubated for 6 hrs by bioluminescence relative rate of kill (BRRoK) assay; assay type: functional, organism-based; details: RBC
[5] = as §2; assay type: toxicity, cell-based; details: HepG2 cells
Hemozoin = experiment: Inhibition of Beta-hematin assessed as bis-pyridyl-Fe(III)PPIX complex formation incubated for 5 hrs by NP40 detergent-mediated colorimetric assay
[6] = Kinetic solubility of compound in PBS at pH 2 by HPLC analysis; assay type: physicochemical; details: read-out: Kinetic_solubility
[7] = Metabolic stability in human liver microsomes assessed as intrinsic clearance per mg of protein at 1 uM incubated for 60 mins presence of NADPH regenerating buffer system by LC-MS analysis; assay type: ADME, Microsome; details: 1 h
[8] = Kinetic solubility of compound in PBS at pH 6.5 by HPLC analysis; assay type: physicochemical; details: read-out: Kinetic_solubility
[9] = Plasmodium falciparum, Dd2, Erythrocyte, 72 h
[10] = Plasmodium falciparum, 3D7, Erythrocyte, 72 h

## CCCN(C(C(=O)N(C)c1ccccc1C)c1cccnc1)C1(c2cccc(C(F)(F)F)c2)CC1 (racemic)
Plasmodium falciparum [1]; [9]
  EC50: 0.33 µM
Plasmodium falciparum [2]; [10]
  EC50: 0.21 µM
HepG2
  CC50: > 15 µM

## Cc1ccccc1-n1nnnc1C(c1cccnc1)N(Cc1cc(C(F)(F)F)ccc1F)C1CC1 (racemic)
Plasmodium falciparum [1]; [9]
  EC50: 0.67 µM
Plasmodium falciparum [2]; [10]
  EC50: 0.6 µM

## CCc1ccccc1N(C)C(=O)C(c1cncnc1)N(Cc1cccc(C(F)(F)F)c1)C1CC1 (racemic)
Plasmodium falciparum [1]; [9]
  EC50: 0.57 µM
Plasmodium falciparum [2]; [10]
  EC50: 0.24 µM
HepG2
  CC50: > 25 µM

## CC(=O)c1ccc(NC(=O)c2ccc(NC(=O)C3COc4ccccc4O3)cc2)cc1 (stereo unspecified)
Plasmodium falciparum [3]
  Activity: Active
Plasmodium falciparum [4]
  Activity: Active
Plasmodium falciparum [2]; [10]
  EC50: 0.71 µM
[5]
  CC50 at 72 h: > 30 µM

## FC(F)(F)c1cccc(CN(C2CC2)C(c2cccnc2)c2nnnn2C2CC2)c1 (racemic)
Plasmodium falciparum [1]; [9]
  EC50: 3 µM
Plasmodium falciparum [2]; [10]
  EC50: 1.5 µM

## CCC(C(=O)Nc1cccc(Cl)c1)N1C(=O)C(C)N=C(c2ccccc2)c2ccccc21 (stereo unspecified)
Plasmodium falciparum [3]
  Activity: Active
Plasmodium falciparum [4]
  Activity: Active
Plasmodium falciparum [2]; [10]
  EC50: 0.31 µM
[5]
  CC50 at 72 h: > 30 µM

## Cc1cc(Nc2ccc3ccccc3c2)n2ncnc2n1
Hemozoin
  IC50: > 1000 µM

## CCCN(C(c1cncnc1)c1nnnn1-c1ccccc1C)C1(c2cccc(C(F)(F)F)c2)CC1 (racemic)
Plasmodium falciparum [1]; [9]
  EC50: 0.52 µM
Plasmodium falciparum [2]; [10]
  EC50: 0.31 µM

## COc1ccccc1CN(C)C(c1ccccc1)c1nnnn1-c1ccccc1C (racemic)
Plasmodium falciparum [1]; [9]
  EC50: 10 µM
Plasmodium falciparum [2]; [10]
  EC50: 9.7 µM

## Cc1cc(Nc2ccc(S(F)(F)(F)(F)F)cc2)n2nc(C(C)(F)F)nc2n1 [DSM-265]
Plasmodium falciparum [3]
  Activity: Active
Plasmodium falciparum [4]
  Activity: Active
Plasmodium falciparum [2]; [10]
  EC50: 0.005 µM
[5]
  CC50 at 72 h: > 30 µM

## Cc1ccccc1N(C)C(=O)C(c1cncnc1)N(Cc1cccc(C(F)(F)F)c1)C1CC1 (racemic)
Plasmodium falciparum [1]; [9]
  EC50: 0.79 µM
[6]
  solubility kinetic: 11 µg/mL (≈ 24.2 µM)
Plasmodium falciparum [2]; [10]
  EC50: 0.4 µM
[7]
  CLH: 531 µL/min/mg
HepG2
  CC50: > 30 µM
[8]
  solubility kinetic: > 45 µg/mL

## Cc1ccccc1-n1nnnc1C(c1cncnc1)N(Cc1cc(F)cc(C(F)(F)F)c1)C1CC1 (single isomer, unassigned; (-))
Plasmodium falciparum [1]; rbc
  EC50: 2.6 µM
Plasmodium falciparum [2]; rbc
  EC50: 0.42 µM
HepG2
  CC50: > 30 µM

## Cc1ccccc1-n1nnnc1C(c1cncnc1)N(Cc1ccc(F)c(C(F)(F)F)c1)C1CC1 (racemic)
Plasmodium falciparum [1]; [9]
  EC50: 0.68 µM
Plasmodium falciparum [2]; [10]
  EC50: 0.47 µM

## COc1ccc(C(F)(F)F)cc1CN(C)C(c1cccnc1)c1nnnn1-c1ccccc1C (racemic)
Plasmodium falciparum [1]; rbc
  EC50: 3.7 µM
Plasmodium falciparum [2]; [10]
  EC50: 1.3 µM

## Cc1ccccc1-n1nnnc1C(c1cncnc1)N(Cc1cccc(C(F)(F)F)c1F)C1CC1 (racemic)
Plasmodium falciparum [1]; [9]
  EC50: 0.71 µM
Plasmodium falciparum [2]; [10]
  EC50: 0.47 µM

## CN(C(=O)C(c1cncnc1)N(Cc1cccc(C(F)(F)F)c1)C1CC1)c1ccccc1 (racemic)
Plasmodium falciparum [1]; [9]
  EC50: 2 µM
Plasmodium falciparum [2]; [10]
  EC50: 0.72 µM
HepG2
  CC50: > 30 µM

## Cc1ccccc1N(C)C(=O)C(c1cccnc1)N(Cc1cccc(SC(F)(F)F)c1)C1CC1 (racemic)
Plasmodium falciparum [1]; [9]
  EC50: 0.39 µM
Plasmodium falciparum [2]; [10]
  EC50: 0.31 µM
HepG2
  CC50: > 30 µM

## COc1ccc2nc3cc(Cl)ccc3c(Nc3cc(CN4CCCC4)c(O)c(CN4CCCC4)c3)c2n1 [PYRONARIDINE]
Hemozoin
  IC50: 2.2 µM

## COc1ccc(C(F)(F)F)cc1CN(C)C(c1cccnc1)c1nnnn1-c1ccccc1C (single isomer, unassigned; (-))
Plasmodium falciparum [1]; rbc
  EC50: 1.7 µM

## COc1ccc(C(F)(F)F)cc1CN(C)C(c1ccccc1)c1nnnn1-c1ccccc1C (racemic)
Plasmodium falciparum [1]; [9]
  EC50: 3.7 µM
Plasmodium falciparum [2]; [10]
  EC50: 1.7 µM

## Cc1ccccc1-n1nnnc1C(c1cncnc1)N(Cc1cc(F)cc(C(F)(F)F)c1)C1CC1 (racemic)
Plasmodium falciparum [1]; rbc
  EC50: 1.2 µM
Plasmodium falciparum [2]; [10]
  EC50: 0.37 µM
[5]
  CC50 at 72 h: 36 µM

## COc1ccc(C(F)(F)F)cc1CN(C)C(c1cccnc1)c1nnnn1-c1ccccc1C (single isomer, unassigned; (+))
Plasmodium falciparum [1]; rbc
  EC50: 2.5 µM
Plasmodium falciparum [2]; rbc
  EC50: 1.5 µM

## CN(Cc1cc(C(F)(F)F)ccc1F)C(c1cccnc1)c1nnnn1C1CCCCC1 (racemic)
Plasmodium falciparum [1]; [9]
  EC50: 2.6 µM
Plasmodium falciparum [2]; [10]
  EC50: 1.7 µM

## COc1ncnc(NS(=O)(=O)c2ccc(N)cc2)c1OC [SULFADOXINE]
Hemozoin
  IC50: > 1000 µM

## Cc1ccccc1N(C)C(=O)C(c1cncnc1)N(Cc1cccc(OC(F)(F)F)c1)C1CC1 (racemic)
Plasmodium falciparum [1]; [9]
  EC50: 0.59 µM
Plasmodium falciparum [2]; [10]
  EC50: 0.24 µM
HepG2
  CC50: > 30 µM

## Cc1ccccc1-n1nnnc1C(C1CC1)N(Cc1cccc(C(F)(F)F)c1)C1CC1 (racemic)
Plasmodium falciparum [1]; [9]
  EC50: 3.2 µM
Plasmodium falciparum [2]; [10]
  EC50: 4.7 µM

## Cc1ccccc1N(C)C(=O)C(c1cccnc1)N(Cc1cccc(OC(F)(F)F)c1)C1CC1 (racemic)
Plasmodium falciparum [1]; [9]
  EC50: 0.52 µM
Plasmodium falciparum [2]; [10]
  EC50: 0.32 µM
HepG2
  CC50: > 30 µM

## C[C@H]1[C@H](OC(=O)CCC(=O)O)O[C@@H]2O[C@@]3(C)CC[C@H]4[C@H](C)CC[C@@H]1[C@@]24OO3 [ARTESUNATE]
Hemozoin
  IC50: > 1000 µM

## COc1ccc(Br)cc1CN(C)C(c1ccccc1)c1nnnn1-c1ccccc1C (racemic)
Plasmodium falciparum [1]; [9]
  EC50: 5.4 µM
Plasmodium falciparum [2]; rbc
  EC50: 3.5 µM
HepG2
  CC50: > 30 µM
Hemozoin
  IC50: > 1000 µM

## O[C@@H](c1cc(C(F)(F)F)nc2c(C(F)(F)F)cccc12)[C@H]1CCCCN1 [(S,R)-MEFLOQUINE]
Hemozoin
  IC50: 60 µM

## CCc1ccccc1N(C)C(=O)C(c1cccnc1)N(Cc1cccc(C(F)(F)F)c1)C1CC1 (racemic)
Plasmodium falciparum [1]; [9]
  EC50: 0.48 µM
Plasmodium falciparum [2]; [10]
  EC50: 0.19 µM
HepG2
  CC50: > 20 µM

## Cc1ccccc1N(C)C(=O)C(c1cccnc1)N(Cc1cccc(C(F)(F)F)c1)C1CC1 (racemic)
Plasmodium falciparum [1]; [9]
  EC50: 0.59 µM
[6]
  solubility kinetic: > 100 µg/mL
Plasmodium falciparum [2]; [10]
  EC50: 0.34 µM
[7]
  CLH: 781 µL/min/mg
HepG2
  CC50: > 30 µM
[8]
  solubility kinetic: 6.3 µg/mL (≈ 13.9 µM)

## Cc1ncccc1C(c1nnnn1C1CC1)N(C1CC1)C1(c2cccc(C(F)(F)F)c2)CC1 (racemic)
Plasmodium falciparum [1]; [9]
  EC50: 16 µM
Plasmodium falciparum [2]; [10]
  EC50: 14 µM
HepG2
  CC50: > 30 µM

## COc1ccc(Br)cc1CN(C)C(c1ccccc1)c1nnnn1-c1ccccc1C (single isomer, unassigned; (-))
Plasmodium falciparum [1]; rbc
  EC50: 4 µM
Plasmodium falciparum [2]; rbc
  EC50: 4.4 µM

## CCCN(C(c1cccnc1)c1nnnn1-c1ccccc1C)C1(c2cccc(C(F)(F)F)c2)CC1 (racemic)
Plasmodium falciparum [1]; [9]
  EC50: 0.41 µM
Plasmodium falciparum [2]; [10]
  EC50: 0.23 µM
HepG2
  CC50: 10 µM

## Cc1ncc(C(C(=O)N(C)c2ccccc2C)N(Cc2cccc(C(F)(F)F)c2)C2CC2)cn1 (racemic)
Plasmodium falciparum [1]; [9]
  EC50: 7.7 µM
Plasmodium falciparum [2]; [10]
  EC50: 7.5 µM
HepG2
  CC50: > 30 µM

## COc1ccc(Br)cc1CN(C)C(c1ccccc1)c1nnnn1-c1ccccc1C (single isomer, unassigned; (+))
Plasmodium falciparum [1]; rbc
  EC50: 3 µM
Plasmodium falciparum [2]; rbc
  EC50: 1.5 µM

## O=C(C(c1cccnc1)N(Cc1cccc(C(F)(F)F)c1)C1CC1)N1CCCCC1 (racemic)
Plasmodium falciparum [1]; [9]
  EC50: 4.2 µM
[6]
  solubility kinetic: > 100 µg/mL
Plasmodium falciparum [2]; [10]
  EC50: 1.8 µM
[7]
  CLH: 244 µL/min/mg
HepG2
  CC50: > 20 µM
[8]
  solubility kinetic: 25 µg/mL (≈ 59.9 µM)

## Cc1ccccc1-n1nnnc1C(c1cncnc1)N(Cc1cc(F)cc(C(F)(F)F)c1)C1CC1 (single isomer, unassigned; (+))
Plasmodium falciparum [1]; rbc
  EC50: 2.5 µM
Plasmodium falciparum [2]; rbc
  EC50: 0.35 µM

## COc1ccc(C(F)(F)F)cc1CN(C1CC1)C(c1cccnc1)c1nnnn1-c1ccccc1C (racemic)
Plasmodium falciparum [1]; [9]
  EC50: 0.48 µM
[6]
  solubility kinetic: 12.5 µg/mL (≈ 25.3 µM)
Plasmodium falciparum [2]; [10]
  EC50: 0.49 µM
[7]
  CLH: 154 µL/min/mg
[8]
  solubility kinetic: 1.6 µg/mL (≈ 3.24 µM)

## CCN(CC)Cc1cc(Nc2ccnc3cc(Cl)ccc23)ccc1O [AMODIAQUINE]
Hemozoin
  IC50: 8.6 µM

## Cc1ccccc1N(C)C(=O)C(c1cncnc1)N(Cc1cccc(SC(F)(F)F)c1)C1CC1 (racemic)
Plasmodium falciparum [1]; [9]
  EC50: 1 µM
Plasmodium falciparum [2]; [10]
  EC50: 0.26 µM
HepG2
  CC50: > 30 µM

## C[C@H]1c2cccc(O)c2C(=O)C2=C(O)[C@]3(O)C(=O)C(C(N)=O)=C(O)[C@@H](N(C)C)[C@@H]3[C@@H](O)[C@@H]21 [DOXYCYCLINE]
Hemozoin
  IC50: > 1000 µM

## Cc1ccccc1-n1nnnc1C(c1cccnc1)N(C)Cc1cc(C(F)(F)F)ccc1F (racemic)
Plasmodium falciparum [1]; [9]
  EC50: 2.5 µM
Plasmodium falciparum [2]; [10]
  EC50: 1 µM
